Entries after “also recorded” stand apart in the source; their conditions may differ.
Key:
HEK 293T/17 cells [1] = assay: Mitochondrial-uncoupling assay; assay type: cell-based, human; settings: 50 μM compound, TMRE staining
Procedure, shortened: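 HEK 293T/17 cells were trypsinised and suspended at 1−2 × 10^6 cells/mL in DMEM with 10% FBS, then given test compound (50 μM) or DMSO for 30 min at 37 °C. TMRE (~450 nM final) was added for 30 min in the dark at 37 °C. Cells were washed twice in 0.2% BSA/PBS, resuspended, and read by plate fluorescence (em 575 nm). Unstained and DMSO controls were included; mean ± sd, n = 3.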

OvCHT1 = target: T1, OvCHT1 (Onchocerca volvulus, UniProt Q25615); assay: O. volvulus chitinase; assay type: biochemical; settings: for inhibition of OvCHT1 at single concentration: 10 μM final concentration, relative to control (0.5% DMSO in water)
T1 sequence (Q25615 22-497): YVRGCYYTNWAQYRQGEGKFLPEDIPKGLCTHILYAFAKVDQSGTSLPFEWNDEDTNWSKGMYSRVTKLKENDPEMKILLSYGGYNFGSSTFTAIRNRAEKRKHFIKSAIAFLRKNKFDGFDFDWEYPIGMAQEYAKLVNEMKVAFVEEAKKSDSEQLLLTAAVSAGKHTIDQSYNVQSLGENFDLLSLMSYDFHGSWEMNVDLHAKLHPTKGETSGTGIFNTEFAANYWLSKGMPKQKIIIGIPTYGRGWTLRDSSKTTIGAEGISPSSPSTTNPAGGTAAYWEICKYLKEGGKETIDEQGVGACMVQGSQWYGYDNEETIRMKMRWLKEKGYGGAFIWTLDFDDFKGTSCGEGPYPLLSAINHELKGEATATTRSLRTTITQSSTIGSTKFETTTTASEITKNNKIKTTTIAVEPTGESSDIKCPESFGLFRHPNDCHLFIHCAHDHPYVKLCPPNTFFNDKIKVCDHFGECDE

O. volvulus L3 larvae = assay: O. volvulus L3 molting inhibition; assay type: cell-based, Onchocerca volvulus; settings: for inhibition at 1 µM: Onchocerca volvulus, read-out: inhibition of O. volvulus L3 molting
BmCHT1 = target: T2, BmCHT1 (Brugia malayi, UniProt P29030); assay: Chitinase activity assay, Brugia malayi chitinase; assay type: biochemical; settings: 10 μM final concentration
T2 sequence (P29030 23-504): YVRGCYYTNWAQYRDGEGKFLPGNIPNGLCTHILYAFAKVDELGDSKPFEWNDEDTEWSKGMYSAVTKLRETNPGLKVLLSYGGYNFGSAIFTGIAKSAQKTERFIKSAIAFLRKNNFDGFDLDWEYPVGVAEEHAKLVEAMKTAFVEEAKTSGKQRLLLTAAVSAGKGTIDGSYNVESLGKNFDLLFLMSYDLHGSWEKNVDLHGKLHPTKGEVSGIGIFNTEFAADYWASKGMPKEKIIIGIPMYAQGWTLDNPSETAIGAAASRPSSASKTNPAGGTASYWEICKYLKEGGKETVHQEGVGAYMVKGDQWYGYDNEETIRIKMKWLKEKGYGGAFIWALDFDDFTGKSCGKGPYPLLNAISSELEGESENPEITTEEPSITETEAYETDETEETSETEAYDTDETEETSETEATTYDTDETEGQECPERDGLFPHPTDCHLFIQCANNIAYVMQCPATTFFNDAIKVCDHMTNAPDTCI

C. elegans = assay: Bioaccumulation in C. elegans; assay type: in vitro ADME, Caenorhabditis elegans; settings: for accumulation in C. elegans (in words): late-stage L4 worms, 10 μM (2 nmol/mg worm), 6 h, LC-MS of homogenates; for worm concentration as share of the dose: at 6 h, dose 2 nmol/mg worm
Procedure, shortened: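 Synchronised C. elegans grown to late L4 on E. coli OP50 at 25 °C for 40 h, water-washed, and suspended in M9 at ~5−10 worms/μL. Dosed at 10 μM final (~2 nmol/mg worm) from DMSO stock, 6 or 12 h at rt. Washed in 0.1% SDS then water, frozen, lyophilised, weighed, extracted into cold MeOH/MeCN with internal standard. Quantified by LC-ESI-MS against blank-worm calibration; mean ± sd, n = 3.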

EhCHT1 = assay: Chitinase activity assay, Entamoeba histolytica chitinase; assay type: biochemical; settings: 10 μM final concentration
PfCHT1 = target: T3, PfCHT1 (Plasmodium falciparum, UniProt Q8I4R4); assay: Chitinase activity assay, Plasmodium falciparum chitinase; assay type: biochemical; settings: 10 μM final concentration
T3 sequence (Q8I4R4 29-378): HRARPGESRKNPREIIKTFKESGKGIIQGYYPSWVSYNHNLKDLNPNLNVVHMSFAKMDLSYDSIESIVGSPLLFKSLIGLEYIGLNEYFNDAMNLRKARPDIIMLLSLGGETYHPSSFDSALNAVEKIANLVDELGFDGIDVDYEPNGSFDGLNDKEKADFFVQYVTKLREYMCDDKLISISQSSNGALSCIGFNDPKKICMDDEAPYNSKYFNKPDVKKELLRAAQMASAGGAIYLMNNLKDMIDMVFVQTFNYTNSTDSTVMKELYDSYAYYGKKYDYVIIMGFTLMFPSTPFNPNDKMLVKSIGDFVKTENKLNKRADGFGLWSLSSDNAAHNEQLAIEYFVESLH

HEK 293T/17 cells [2] = assay: Cell viability assay; assay type: cell-based, human; settings: 1 and 10 μM, 24 h, MTS assay
Procedure, shortened: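 HEK 293T/17 cells (2 × 10^4) plated and held 24 h at 37 °C, then exposed to test compound at 1 and 10 μM final. Viability was read by MTS at 0.5 and 24 h after treatment.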

[3] = 10 μM, 24 h preincubation, molting assessed day 6

| Compound | mitochondrial-uncoupling (protonophoric) activity (HEK 293T/17 cells [1]) | effect on O. volvulus L3 molting (O. volvulus L3 larvae; [3]) | inhibition of BmCHT1 at single concentration (BmCHT1) | inhibition of OvCHT1 at single concentration (OvCHT1) | accumulation in C. elegans (in words) (C. elegans) | inhibition of EhCHT1 at single concentration (EhCHT1) | inhibition of PfCHT1 at single concentration (PfCHT1) | further results |
| --- | --- | --- | --- | --- | --- | --- | --- | --- |
| COc1c(I)cc(I)cc1C(=O)O [Compound 6b, 3,5-Diiodo-2-methoxybenzoic Acid] | neither an OvCHT1 inhibitor nor a protonophore | no inhibition on molting | – | – | – | – | – | OvCHT1 inhibitor or not (in words) (OvCHT1): neither an OvCHT1 inhibitor nor a protonophore |
| O=C(Nc1ccc(-c2ccccc2)cc1)c1cc(I)cc(I)c1O [Compound 5a, N-([1,1′-Biphenyl]-4-yl)-2-hydroxy-3,5-diiodobenzamide] | – | – | sparing | complete inhibition | accumulated in C. elegans | sparing | sparing | – |
| COc1c(I)cc(I)cc1C(=O)Nc1ccc(Oc2ccc(Cl)cc2)cc1 [Compound 3i, N-(4-(4-Chlorophenoxy)phenyl)-3,5-diiodo-2-methoxybenzamide] | loss of uncoupling activity; also recorded: devoid of protonophoric activity | only marginal inhibition | sparing | complete inhibition | accumulated in C. elegans | sparing | sparing | effect on O. volvulus L3 molting (O. volvulus L3 larvae; 100 μM): completely hindered L3 molting |
| O=C(Nc1ccc(-c2ccc(Cl)cc2)cc1)c1cc(I)cc(I)c1O [Compound 5c, N-(4′-Chloro-[1,1′-biphenyl]-4-yl)-2-hydroxy-3,5-diiodobenzamide] | – | – | sparing | complete inhibition | accumulated in C. elegans | sparing | sparing | – |
| COc1c(I)cc(I)cc1C(=O)N(C)c1ccc(Oc2ccccc2)cc1 [Compound 3d, 3,5-Diiodo-2-methoxy-N-methyl-N-(4-phenoxyphenyl)benzamide] | loss of uncoupling activity | – | – | – | – | – | – | – |
| O=C(Nc1ccc(Oc2ccccc2)cc1)c1cc(I)cc(I)c1 [Compound 3e, 3,5-Diiodo-N-(4-phenoxyphenyl)benzamide] | loss of uncoupling activity | – | – | – | – | – | – | – |
| O=C(Nc1ccc2ccccc2c1)c1cc(I)cc(I)c1 [Compound 4c, 3,5-Diiodo-N-(naphthalen-2-yl)benzamide] | loss of uncoupling activity | – | – | – | – | – | – | – |
| O=C(Nc1ccc(Oc2ccc(Cl)cc2)cc1)c1cc(I)cc(I)c1 [Compound 3j, N-(4-(4-Chlorophenoxy)phenyl)-3,5-diiodobenzamide] | loss of uncoupling activity; also recorded: devoid of protonophoric activity | – | sparing | complete inhibition | accumulated in C. elegans | sparing | sparing | – |
| O=C(Nc1ccc(Oc2ccccc2)cc1)c1cc(I)cc(I)c1O [Compound 3a, 2-Hydroxy-3,5-diiodo-N-(4-phenoxyphenyl)benzamide] | mitochondrial-uncoupling activity | – | – | – | – | – | – | – |
| N#CC(C#N)=NNc1cccc(Cl)c1 [CCCP, carbonyl cyanide m-chlorophenyl hydrazone, reference compound] | a protonophore only | fully inhibited the molting | – | – | accumulated in C. elegans | – | – | effect on O. volvulus L3 molting (O. volvulus L3 larvae; 1 μM): did not show any impact on molting |
| O=C(Nc1ccc(Oc2ccc(Cl)cc2)cc1)c1cc(I)cc(I)c1O [Compound 3h, N-(4-(4-Chlorophenoxy)phenyl)-2-hydroxy-3,5-diiodobenzamide] | mitochondrial-uncoupling activity | completely abolished molting | sparing | complete inhibition | accumulated in C. elegans | sparing | sparing | effect on cell viability of HEK 293T/17 cells (HEK 293T/17 cells [2]): no considerable effect on cell viability; inhibition at 1 µM (O. volvulus L3 larvae): ≤ 84% |
| CN(C(=O)c1cc(I)cc(I)c1O)c1ccc(Oc2ccccc2)cc1 [Compound 3c, 2-Hydroxy-3,5-diiodo-N-methyl-N-(4-phenoxyphenyl)benzamide] | eradicated protonophoric activity | – | – | – | – | – | – | – |
| O=C(Nc1ccc(Oc2ccc(Cl)cc2)c(Cl)c1)c1cc(I)cc(I)c1O [Compound 3m, rafoxanide, reference compound] | good mitochondrial-uncoupling activity | completely abolished molting | sparing | complete inhibition | accumulated in C. elegans | sparing | sparing | effect on cell viability of HEK 293T/17 cells (HEK 293T/17 cells [2]): no considerable effect on cell viability; worm level as share of the initial dose (C. elegans; at 6 and 12 h, initial dose 2 nmol/mg worm): > 75%; inhibition of O. volvulus L3 molting (O. volvulus L3 larvae; 1 μM, 24 h preincubation, molting assessed day 6): up to 84% |
| COc1c(I)cc(I)cc1C(=O)Nc1ccc(Oc2ccccc2)cc1 [Compound 3b, 3,5-Diiodo-2-methoxy-N-(4-phenoxyphenyl)benzamide] | loss of uncoupling activity | – | – | – | – | – | – | – |
| COc1c(I)cc(I)cc1C(=O)Nc1ccc2ccccc2c1 [Compound 4b, 3,5-Diiodo-2-methoxy-N-(naphthalen-2-yl)benzamide] | loss of uncoupling activity; also recorded: devoid of protonophoric activity | inhibited molting | – | – | accumulated in C. elegans | – | – | worm concentration as share of the dose (C. elegans): less than 50%; effect on O. volvulus L3 molting (O. volvulus L3 larvae; 1 μM): did not show any impact on molting |
| O=C(Nc1ccc2ccccc2c1)c1cc(I)cc(I)c1O [Compound 4a, 2-Hydroxy-3,5-diiodo-N-(naphthalen-2-yl)benzamide] | mitochondrial-uncoupling activity | completely abolished molting | – | – | accumulated in C. elegans | – | – | effect on cell viability of HEK 293T/17 cells (HEK 293T/17 cells [2]): no considerable effect on cell viability; worm concentration as share of the dose (C. elegans): less than 50%; inhibition at 1 µM (O. volvulus L3 larvae): ≤ 84% |

— article PMC4216208 (Journal of Medicinal Chemistry, 2014)
